# Source: PubChem BioAssay (several laboratories)
# Hits are enriched below; roughly 2.9% of the tested compounds scored in any of these assays.
# HCV core dimer – blocks dimerization of HCV core protein | 300,000 compounds, 0.33% hits | AID 1899 | inhibition, % at 5 µM | TR-FRET GST/Flag-core106 dimerization, 1536-well;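 active means inhibition above the mean of all tested compounds plus 3 SD, set per screening campaign, cut at about 45% in these data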
#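 Test system: GST/Flag-tagged HCV core106 proteins; Medium: KF-containing HEPES buffer, pH 7.45, DTT, CHAPS, BSA; Times: compound-protein-antibody incubation 4 h at 22.5 °C; Detection: TR-FRET 671 and 617 nm emission; Benchmarks: wells lacking GST-core106 and wells with excess unlabelled core106.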
# PRMT1 inh – blocks human protein arginine methyltransferase 1. Q99873. recombinant PRMT1, activity-based probe fluorescence polarization. inhibition, % at 2.79 µM. 370,000 compounds, 1.3% hits. AID 652257;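 active means inhibition above about 21% made by adding two undisclosed values, limit read from the data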
# Target sequence (Q99873 whole entry, looked up): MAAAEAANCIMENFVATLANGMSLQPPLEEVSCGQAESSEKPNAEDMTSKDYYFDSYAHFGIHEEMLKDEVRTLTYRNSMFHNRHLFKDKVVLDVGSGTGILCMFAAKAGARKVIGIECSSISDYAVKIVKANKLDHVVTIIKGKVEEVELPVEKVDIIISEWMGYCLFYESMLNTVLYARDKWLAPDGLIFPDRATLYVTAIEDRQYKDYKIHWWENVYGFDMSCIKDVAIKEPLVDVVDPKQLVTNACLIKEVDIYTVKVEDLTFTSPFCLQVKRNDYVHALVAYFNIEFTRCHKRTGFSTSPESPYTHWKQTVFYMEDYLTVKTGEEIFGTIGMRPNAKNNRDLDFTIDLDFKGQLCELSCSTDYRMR
# HCV NS3 hel inh – blocks Hepatitis C virus NS3 helicase unwinding; 290,000 compounds, 0.56% hits; inhibition, % at 10.9 µM; NS3 helicase DNA unwinding, Cy5 molecular beacon fluorescence;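 active means inhibition above the mean of all tested compounds plus 3 SD, set per campaign, cut at about 35% in these data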;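 further: 0% = DMSO wells and 100% = thioflavine S control wells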
#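 Material: hepatitis C virus NS3 helicase domain fragment enzyme; measured by: Cy5 fluorescence, 0 and 60 min reads; control set: DMSO and thioflavine S; incubation: 60 min unwinding reaction at 25 °C after ATP addition; read-out basis: % inhibition from 60/0 min fluorescence ratio, DMSO 0%, thioflavine S 100%; repeats: singlicate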
# A3A deaminase – blocks human APOBEC3A ssDNA deamination. recombinant A3A, FAM/TAMRA ssDNA deamination fluorescence. AID 493011. 330,000 compounds, 0.41% hits. P31941. inhibition, % at 20 µM;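 active means at least 40% inhibition at 20 µM here, with at most 30% in a related deaminase screen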;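 further: plate controls were A3A with DMSO for no effect and wells lacking A3A enzyme for full effect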
# Target sequence (P31941 whole entry, looked up): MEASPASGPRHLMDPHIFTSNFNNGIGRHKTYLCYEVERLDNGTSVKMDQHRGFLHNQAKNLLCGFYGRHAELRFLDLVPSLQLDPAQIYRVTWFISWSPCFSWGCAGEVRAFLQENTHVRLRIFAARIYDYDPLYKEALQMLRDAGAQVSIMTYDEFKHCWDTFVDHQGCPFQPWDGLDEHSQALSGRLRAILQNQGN
# A3G deaminase – APOBEC3G (human) deaminase inhibition; AID 493012; 330,000 compounds, 0.28% hits; Q9HC16; inhibition, % at 20 µM; recombinant A3G, ssDNA deamination FAM/TAMRA fluorescence;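 active means inhibition of at least 40% at 20 µM, with no more than 30% in the related APOBEC3A deaminase screen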;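 further: plate controls were DMSO wells with A3G for no effect and wells lacking A3G enzyme for full effect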
# ABHD5-PLIN5 inh – blocks binding of human ABHD5 to perilipin-5; Q00G26+Q8WTS1; Split G. princeps luciferase complementation, luminescence, 4 h; inhibition, % at 4 µM; 360,000 compounds, 0.78% hits; AID 602281;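 active means inhibition above the mean inhibition across every tested compound plus 3 SD, cut at about 22% in these data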;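 further: 0% = DMSO only wells and the 100% control is not disclosed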
# PRMT1 inh conf – PRMT1 (human) inhibition, FP confirmation. shares compounds with PRMT1 inh. recombinant His-PRMT1, activity-based probe fluorescence polarization. inhibition, % at 2.79 µM. 3,300 compounds, 42% hits;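 active means mean inhibition across replicates above the hit cutoff derived for the earlier primary screen, cut at about 22% in these data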
# An asterisk follows results filed as active; x = not tested or not shown.
SMILES,HCV core dimer,PRMT1 inh,HCV NS3 hel inh,A3A deaminase,A3G deaminase,ABHD5-PLIN5 inh,PRMT1 inh conf
COC(=O)C1=C(C)NC(=S)NC1c1ccc(-c2cc(Cl)ccc2Cl)o1 (centres undefined),24,70*,7,-1,-6,5,19
O=C1CC(N2CCC(c3nc4ccccc4[nH]3)CC2)C(=O)N1Cc1ccccc1 (centres undefined),3,33*,2,2,-3,-1,4
O=C(CSCc1ccco1)c1cccs1,6,25*,9,4,1,-4,70*
O=c1[nH][nH]c(=S)n1C1CCCCC1,1,x,12,-3,12,x,x
O=C(CSc1nnc(-c2ccccn2)o1)Nc1ccccc1,4,3,-8,-2,-3,-2,x
Cc1oc2c(c(=O)c1C)C(=O)CC(c1ccccc1)C2 (centres undefined),1,0,0,-3,-3,-7,x
CCCCNC(=O)c1ccc(Cn2c(=S)[nH]c3c([nH]c4ccc(OC)cc43)c2=O)cc1,22,-2,9,-3,-9,-5,x
Cc1ccc2c3c(cccc13)-c1ccccc1C2=O,-8,6,1,-2,-5,-2,x
Nc1ccc2cc3[nH]c4cc(N)ccc4c3nc2c1,x,156*,x,x,x,-8,-41
O=C(O)Cc1sc(Nc2cccc3ccccc23)nc1-c1ccc(Cl)cc1,21,8,3,2,0,-8,x
CCOC(=O)c1c(C)nsc1NCc1ccccc1,-4,28*,x,1,24,-1,2
C#CCNC(=O)C1=C[C@@H](c2ccc3c(c2)OCO3)C[C@@H](OCc2ccc(CO)cc2)O1,11,-1,x,7,-2,3,x
CC(C)Cn1c(=O)c(CCC(=O)Nc2ccc(N3CCOCC3)cc2)nc2cc(Cl)ccc21,-11,1,13,-4,2,2,x
Cn1cc(-c2csc(C(O)c3ccc(F)c(F)c3)n2)cn1 (centres undefined),x,3,x,x,x,-6,x
C[C@@H]1O[C@@H](n2c3ccc(Cl)cc3c3ccc4c5cc(Cl)ccc5[nH]c4c32)[C@H](O)[C@H](O)[C@H]1O,x,2,x,x,x,x,x
O=C(NC(Cc1ccccc1)C(=O)O)/C(=C/c1ccc([N+](=O)[O-])cc1)NC(=O)c1ccco1 (centres undefined),-16,10,10,-3,-9,-2,x
C/C(CCc1oc2ccc(Cl)cc2c1-c1ccc(C)o1)=N\O,-1,33*,-7,-4,-1,4,1
O=C1/C(=C\c2cc([N+](=O)[O-])ccc2O)SC(=S)N1Cc1ccc(Cl)cc1,1,26*,-16,x,x,-7,33*
S=c1[nH]c2ccccc2n1CCOc1ccccc1,3,15,28,-7,10,-12,x
CCN(C(=O)COC(=O)/C=C/c1ccco1)c1c(N)n(Cc2ccccc2)c(=O)[nH]c1=O,x,30*,x,x,x,16,-4
Cc1nc2ccccn2c1-c1ccnc(=S)[nH]1,4,79*,-4,-4,-11,2,38*
COc1ccc(OC)c(C2Nc3c(Cl)ccc(C(=O)O)c3C3C=CCC32)c1 (centres undefined),1,46*,31,6,3,3,28*
COc1ccc(OC)c(C(C[N+](=O)[O-])c2c(C)cc3ccccn23)c1 (centres undefined),12,-6,3,-2,2,15,x
Nc1c(C(=O)Nc2ccccc2)sc2nc(-c3cccnc3)ccc12,-4,40*,14,-9,-6,x,2
CC(=O)Nc1sc2c(c1C(N)=O)CCCC2,-1,-1,0,0,-7,-7,x
SMILES,HCV core dimer,PRMT1 inh,HCV NS3 hel inh,A3A deaminase,A3G deaminase,ABHD5-PLIN5 inh,PRMT1 inh conf
CC(C)Cn1c(-c2nn(C)cc2Cl)n[nH]c1=S,-2,-1,8,-9,26,-4,x
COc1ccc(C(C)NC(=O)C2CCN(CCOc3ccc(Cl)cc3Cl)CC2)cc1OC (centres undefined),x,x,x,x,x,-3,x
Cn1ccnc1C(O)c1cc(C(C)(C)C)c(O)c(C(C)(C)C)c1 (centres undefined),0,37*,1,-6,-8,19,13
Cc1cccc(NC(=S)NC(=O)/C=C/c2ccco2)c1,32,35*,35,7,-3,6,11
CCC(=O)Nc1cccc(C2=NOC3(C2)C[C@@H](C(N)=O)N(C(=O)COc2ccc(Cl)cc2)C3)c1 (some centres undefined),6,-2,x,0,-13,-21,x
COc1ccccc1-[n+]1c(C)cc(/C=C2\Sc3ccccc3N2C)cc1C,-12,26*,-30,23,12,13,-10
COc1cc(C)ccc1OCc1cc(C(=O)N(C)CCCN2CCOCC2)no1,0,-3,13,-3,-5,6,x
CC(=NNC(=S)N1CCCCCC1)c1cccc2cccnc12,x,26*,x,x,x,-16,9
S=c1[nH]c2cc(Cl)ccc2s1,0,47*,7,-4,10,-5,7
Cc1ccc(S(=O)(=O)N2CC3(O)CN(C(=O)OC(C)C)N(C(=O)OC(C)C)CC3(OC(=O)NC3CCCC3)C2)cc1 (centres undefined),x,-1,x,x,x,2,x
COc1cc(C(=O)NNC(=O)c2n[nH]c3ccccc23)cc(OC)c1OC,x,-2,x,-5,-7,-5,x
COCCNC(=O)NC(=O)CN1C(=O)NC(Cc2c[nH]c3ccccc23)C1=O (centres undefined),-2,-4,31,-4,-1,2,x
CCOc1ccc(C2C(C(=O)Nc3ccccc3)=C(C)N=c3s/c(=C/c4cccc(OCC(=O)O)c4)c(=O)n32)cc1 (centres undefined),28,25*,13,-5,-9,19,1
COC(=O)c1nn2c(C(F)(F)F)cc(-c3ccc(Br)o3)nc2c1Br,-3,30*,10,-1,4,13,2
COc1ccc(Cl)cc1NC(=O)CSc1sc2c(O)cc(=O)[nH]c2c1C#N,16,29*,34,16,2,-7,3
COc1ccc(NC(=O)c2ccc(NC(=O)CN3CCN(c4ccc(O)cc4)CC3)cc2)cc1,x,34*,x,x,x,-1,7
CC(=O)c1cccc(NC(=O)CSc2ccc(-c3ccco3)nn2)c1,10,54*,19,-1,-2,10,66*
COC(=O)C1=C(O)/C(=C\c2ccc(CNS(=O)(=O)c3ccccc3)o2)N=C1C,-10,39*,33,23,13,6,16
